The text below walks through data of article PMC4788712 (Acta Pharmaceutica Sinica. B, 2015).

“And” between values parts separate entries of the source, which are not always exact repeats. Identical values can stand only once. Like-named read-outs stand apart in the source and are kept apart here.

Data set [1] is described as follows: Plasma pharmacokinetics after a single oral dose of AZT. It is filed as in vivo, human. To be noted: for Plasma concentration of the phosphorylated metabolites: after single oral dose 600 mg AZT. Summed up: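 Open-label study in 12 healthy Chinese men (20–28 y) after an overnight fast of at least 12 h. Each took a single 600 mg oral dose of test compound with 240 mL water, with standardized meals at 4 and 10 h. Heparinized blood (20 mL) was drawn by antecubital catheter predose and at 0.5–10 h. Plasma was stored at –20 °C and assayed by validated LC–MS/MS (C18; 0.2% formic acid/methanol), LLOQ 0.1125 pg/μL.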

Data set [2] is described as follows: Safety and tolerability in healthy subjects. It is filed as in vivo, human. Summed up: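 Open-label, single-dose study in 12 screened healthy Chinese men, negative for hepatitis and HIV. After an overnight fast of at least 12 h, each took 600 mg orally with 240 mL water, with standardized meals at 4 and 10 h. Safety was assessed in all completers under prolonged bed rest, extended stay in the clinical unit, and enhanced clinical monitoring and nursing.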

The format of data set [3] is in vivo, human. As to conditions: for AUC0-t / AUC0-∞ / MRT0-t / MRT0-∞ / t1/2: in hPBMCs, single oral dose 600 mg AZT, mean±SD, n=12; for MRT inf / MRT last / half-life: male, human, peripheral blood mononuclear cells (hPBMCs), po, 600 mg.
The conditions of data set [4]: liver or heart mitochondria; cited from earlier work.
The mark [5] stands for this setting: single oral dose 600 mg AZT, 12 subjects.

In the case of `Cc1cn([C@H]2C[C@H](N=[N+]=[N-])[C@@H](CO)O2)c(=O)[nH]c1=O` [AZT, 3'-azido-3'-deoxythymidine], in data set [1] (male, human, po, 600 mg), the AUC0-t was found to be 7050 ± 1280 ng·h/mL; the AUC(0-inf) (as a rule, the area under the concentration-time curve extrapolated to infinity) came out at 7170 ± 1270 ng·h/mL; the peak concentration (Cmax) (usually the highest concentration seen after dosing) amounted to 3510 ± 363 ng/mL; the MRT inf (as a rule, the average time that molecules of a dose stay in the body) came to 2.4 ± 0.216 h. For the same compound, in data set [1] (male, human, po, 600 mg), the MRT last (usually the average time that molecules of a dose stay in the body) worked out at 2.2 ± 0.253 h; the Vd/F (usually the apparent distribution volume after extravascular dosing) is 264 ± 162 L; the half-life (in general, the time needed for the level to fall by half in the phase considered) is 2.02 ± 0.946 h. For the same compound, the CL/F (commonly the apparent clearance, not corrected for the fraction that reaches the circulation) in data set [1] (single oral dose 600 mg AZT, mean±SD, n=12) was 86.092 ± 14.962 L/h. For the same compound, the “Hypersensitivity to AZT” value in data set [2] (12 subjects) is “None of the 12 subjects had hypersensitivity”. In addition, the Tolerability entry in data set [2] (single oral dose 600 mg AZT, 12 healthy Chinese male subjects) was “well tolerated”. Further, in data set [2] (setting [5]), the “Reported ADR: headache” value is recorded as “one report” and the “Reported ADR: nausea” value is recorded as “one report”. Also, in data set [3], the AUC0-t was determined as 0.371±0.193 ng⋅h/10^6 cell, the “AUC0-∞” value worked out at 0.396±0.189 ng⋅h/10^6 cell, the mean residence time (MRT inf) came to 14.9 ± 32.4 h and the mean residence time MRT last worked out at 4.94 ± 19.3 h. The half-life in data set [3] was 2.49 ± 0.638 h.

In the case of `Cc1cn([C@H]2C[C@H](N=[N+]=[N-])[C@@H](COP(=O)(O)OP(=O)(O)O)O2)c(=O)[nH]c1=O` [AZT-DP, AZT diphosphate], in data set [1], the “Plasma concentration of the phosphorylated metabolites” value (“Plasma concentration” for short) was “not present in measurable levels”. Moreover, in data set [3], the AUC0-t came out at 0.345±0.055 ng⋅h/10^6 cell, the “AUC0-∞” value is listed as 0.615±0.161 ng⋅h/10^6 cell, the MRT0-t came to 0.792 ± 12.028 h and the “MRT0-∞” value was determined as 14.270 ± 6.350 h. The t1/2 in data set [3] is 8.285 ± 2.840 h.

`Cc1cn([C@H]2C[C@H](N=[N+]=[N-])[C@@H](COP(=O)(O)O)O2)c(=O)[nH]c1=O` [AZT-MP, AZT monophosphate]: the “Plasma concentration” value in data set [1] is recorded as “not present in measurable levels”. Also, in data set [3], the AUC0-t is 2.548 ng⋅h/10^6 cell and 2.548±0.656 ng⋅h/10^6 cell; the “AUC0-∞” value amounted to 6.343±2.964 ng⋅h/10^6 cell; the MRT0-t stood at 4.190 ± 0.347 h; the “MRT0-∞” value was found to be 18.715 ± 12.856 h. The compound also registered a t1/2 in data set [3] of 13.428 ± 9.611 h.

Regarding `Cc1cn([C@H]2C[C@H](N=[N+]=[N-])[C@@H](CO[P@](=O)(O)O[P@](=O)(O)OP(=O)(O)O)O2)c(=O)[nH]c1=O` [AZT-TP, 5′-AZT triphosphate], in data set [1], the “Plasma concentration” value was “not present in measurable levels”. Moreover, in data set [4], the “Detection of AZT-TP during incubation in mitochondria” value is given as “No AZT-TP was detected”. In data set [3], the AUC0-t turned out to be 0.223±0.043 ng⋅h/10^6 cell, the “AUC0-∞” value is given as 0.279±0.069 ng⋅h/10^6 cell, the MRT inf stood at 6.33 ± 1.14 h and the mean residence time (MRT last) came to 3.87 ± 0.235 h. Also, the half-life in data set [3] is 4.24 ± 0.977 h.
